# Compound activity as filed in PubChem.
# PKA-R1A act: activators of PKA-R1A holoenzyme, primary screen, biochemical, fluorescence polarization, Cy5-IP20, bovine R1A, mouse PKAc; 340,000 compounds, 0.083% hits; cAMP-dependent protein kinase type I-alpha regulatory subunit (Bos taurus) + …; AID 504707, 2011; PKA-R1A dissociation; scaled: DMSO 0%, 113 µM cGMP 100%; activation, % at 11.4 µM;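 active = percent activation above the mean of all tested compounds plus 3 SD, cut at about 19% in these data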;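 also: higher means more PKAc released from R1A so a rise in polarization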
# H9c2 protect: cardioprotection against H2O2-induced cell death, primary screen, uHTS, H9c2 cells, ATPLite luminescence; H9c2 cardiomyocytes, H2O2 injury protection, 2 h; protection from H2O2 cell death, % at 20 µM; 360,000 compounds, 0.63% hits;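 active = compounds giving at least 50% protection of heart cells from peroxide-induced death in the single-dose screen, raw or plate-pattern-corrected value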;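 also: 0% = DMSO wells with peroxide and 100% = DMSO wells without peroxide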
# Rin1 Abl inh: inhibitors of Rin1-Abl protein binding, primary screen, biochemical, TR-FRET; Tyrosine-protein kinase ABL1 (Homo sapiens) + Ras and Rab interactor 1 (Homo sapiens), …; inhibition, % at 7.35 µM; 360,000 compounds, 0.4% hits; AID 588664, 2011; in the data active = inhibition above about 5%, passing the limit was not always enough
# TbMetRS inhib: T. brucei MetRS inhibitors, primary screen, biochemical, luminescence. methionyl-tRNA synthetase (Trypanosoma brucei brucei). purified T. brucei MetRS, ATP depletion, Kinase-Glo luminescence. inhibition, % at 11.9 µM. 360,000 compounds, 0.4% hits;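 active = inhibition above a per-plate cutoff of the control wells' mean inhibition plus 3 SD, cut at about 5.5% in these data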;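 also: 0% = DMSO wells median and 100% = median of wells with control inhibitor compound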
#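 Material: T. brucei methionyl-tRNA synthetase, purified; reagent: substrates ATP, L-methionine and bulk Escherichia coli tRNA; dosing: 11.9 µM single point; timing: 15 min plus 2 h at 25 °C; detection: luminescence of leftover ATP; evaluation: % inhibition; control set: DMSO-only wells as low control; replicates: singlicate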
# PKA-R2B activ: activators of PKA-R2B holoenzyme, primary screen, biochemical, fluorescence polarization, Cy5-IP20, human. cAMP-dependent protein kinase catalytic subunit beta (Homo sapiens) + cAMP-dependent …. PKA-R2B holoenzyme dissociation; R2B truncated from residue 108, S112A mutant; 0% DMSO only, 100% 113 µM cGMP. activation, % at 11.4 µM. 340,000 compounds, 0.079% hits. AID 504700, 2011;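 active = activation above a cutoff set at the mean over all compounds plus 3 SD, cut at about 18% in these data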;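 also: higher means more holoenzyme dissociation and a rise in polarization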
# Target sequence (P31323 whole entry, looked up, other chains not shown, the tested form may be a part): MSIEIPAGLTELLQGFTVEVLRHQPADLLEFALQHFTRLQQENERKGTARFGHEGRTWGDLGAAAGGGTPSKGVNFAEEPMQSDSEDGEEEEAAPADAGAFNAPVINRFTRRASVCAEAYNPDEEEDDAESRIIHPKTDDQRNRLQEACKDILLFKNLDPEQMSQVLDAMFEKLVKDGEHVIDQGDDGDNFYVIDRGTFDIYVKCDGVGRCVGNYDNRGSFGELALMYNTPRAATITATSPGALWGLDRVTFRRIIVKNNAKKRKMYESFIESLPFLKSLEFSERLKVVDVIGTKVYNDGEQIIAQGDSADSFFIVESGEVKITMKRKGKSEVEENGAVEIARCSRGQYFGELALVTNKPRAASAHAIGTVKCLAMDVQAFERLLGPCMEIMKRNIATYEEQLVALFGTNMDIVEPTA
# * = called active by the depositor; . = not tested or not shown; ! = not active in a repeat. In the library only some 1.5% were active in any assay of this set; here they are far more common.
SMILES,PKA-R1A act,H9c2 protect,Rin1 Abl inh,TbMetRS inhib,PKA-R2B activ
CCCCn1c(N)c(N(CC(C)C)C(=O)c2cccs2)c(=O)[nH]c1=O,-11,4,0,0,0
COC(=O)c1ccc(OCC(=O)Nc2ccccc2C(=O)NC2CC2)cc1,3,57*,1,0,1
CC(C)C[C@H](NC(=O)C1CC(=O)N(c2ccc3c(c2)OCO3)C1)C(=O)NC1CCCCC1 (stereo partly specified),-3,-7,-1,0,-6
COc1ccc(N2CCN(C(=O)CNC(=O)c3cccc(Br)c3)CC2)cc1,3,-1,-3,0,-2
CN1CCCCC1(C)C(=O)NCc1ccc(C(C)(C)C)cc1 (stereo unspecified),.,3,-2,0,.
NC(=O)c1ccccc1OCC(=O)NC12CC3CC(CC(C3)C1)C2,2,56*,1,-1,-6
CCn1c2ccccc2c2cc(CN3CCN(Cc4cc(OC)ccc4O)CC3)ccc21,2,-3,5,-1,9
COc1ccc(CC(=O)Nc2nc(OCC(F)(F)F)cnc2-c2ccc(Cl)cc2Cl)cc1,.,-2,-3,0,.
COc1cc(/C=C2/CC/C(=C/c3ccc(O)c(OC)c3)C2=O)ccc1O,-12,70*,2,-1,3
O=C(CCc1nc2ccccc2c(=O)[nH]1)N1CCN(S(=O)(=O)c2cccc([N+](=O)[O-])c2)CC1,1,70*,5,-1,1
O=C(NN1C(=O)/C(=C/c2cccnc2)SC1=S)C(c1ccccc1)c1ccccc1,-10,22,1,0,4
CCN(C(=O)c1ccc(S(=O)(=O)N2CCCCC2)cc1)C1CCS(=O)(=O)C1 (stereo unspecified),-5,8,2,-1,-7
CN(C)c1nc(-c2ccccn2)nnc1-c1ccccc1,9,67*,2,-1,-10
COC(=O)c1nnn(CC(=O)NC(=O)Nc2ccc(F)cc2)c1C(=O)OC,-4,10,2,1,7
O=C(CSc1ncc(-c2ccccc2)[nH]1)Nc1ccccc1,3,-5,6,2,-10
O=c1[nH]c2cccc(F)c2n2cccc12,9,51*,3,0,-3
Cc1oc2ccc(OCc3cccc(Cl)c3)cc2c1C(=O)O,0,4,-1,0,1
Nc1nc2c(nc(N3CCCCC3)n2[C@@H]2O[C@H](CO)[C@@H](O)[C@H]2O)c(=O)[nH]1,-10,2,0,-1,3
CCCCN(CCCC)Cc1cc(=O)oc2ccccc12,.,2,2,0,.
O=C(c1[nH]c(C(F)(F)F)nc1-c1ccccc1)N1CCN(c2ncccc2C(F)(F)F)CC1,.,-4,4,-1,.
CCOC(=O)c1ccccc1NC(=O)CSc1nc2[nH]ncc2c(=O)[nH]1,6,7,2,-1,4
CC1CCCCN1S(=O)(=O)c1cccc(S(=O)(=O)N2CCOCC2)c1 (stereo unspecified),-8,-4,-1,0,-3
NC(=O)c1nsc(C(=O)N(c2ccccc2F)C(C(=O)NCc2ccc(F)cc2)c2ccc(O)cc2)c1N (stereo unspecified),-3,52*,2,0,-3
COc1ccc(-c2cc(C(F)F)n3ncc(C(=O)Nc4ccc(C(=O)N5CCOCC5)cc4)c3n2)cc1,0,71*,1,0,4
Cc1ccc(NC(=O)CSc2ccc(-c3ccccn3)nn2)cc1,1,54*,-5,-1,4
SMILES,PKA-R1A act,H9c2 protect,Rin1 Abl inh,TbMetRS inhib,PKA-R2B activ
CCOC(=O)N1CCC(NCCNC(=O)c2ccc(F)c(F)c2)CC1,8,0,-2,0,14
COC(=O)N/N=C/c1cn(CCOc2ccc(OC)cc2)c2ccccc12,2,3,3,0,-1
NS(=O)(=O)c1ccc(CCNC(=O)c2ccc(S(=O)(=O)N3CCCCC3)cc2)cc1,7,-2,0,0,-13
O=C(NCc1cccc(C(F)(F)F)c1)N1CCN(C(=O)c2ccccc2)CC1,4,-5,2,0,11
Cc1[nH]c2ccccc2c1C(=O)COC(=O)Cn1cnc2ccccc21,-3,2,-1,0,-2
COc1ccc(/C=N/NC2=NS(=O)(=O)c3ccccc32)cc1OC,4,0,2,2,0
Cc1ccc(C(=O)NCCn2c(N)c(C#N)c3nc4ccccc4nc32)cc1,-5,3,-2,1,-7
CCN(CC(=O)Nc1c(F)cccc1F)C(=O)Cc1n[nH]c(=O)c2ccccc12,1,60*,-2,0,-1
O=c1c(Cc2ccc(F)cc2)c(O)ccn1Cc1ccc(Cl)cc1Cl,-6,-10,0,-1,7
O=c1c(O)c(-c2cccs2)oc2ccc(Cl)cc12,-30,74*,-6,-1,-8
O=C1CCC[C@@H]2Cc3nc4cc5c(cc4cc3[C@@H]3CCN1[C@H]23)OCO5,9,-6,4,0,-1
CCOC(=O)CCCc1sc(N)nc1-c1[nH]c(=O)[nH]c1C,-1,0,63*,0,-4
COc1ccc(NCc2cc3ccccc3[nH]c2=O)cc1,-10,62*,1,-1,-3
Cc1nnc(SCC(=O)N/N=C/c2cn(-c3ccccc3)nc2-c2ccccc2)n1-c1ccccc1,-9,54*,2,-1,-20
CN(C(=O)COC(=O)CNC(=O)c1ccc(C(C)(C)C)cc1)c1c(N)n(Cc2ccccc2)c(=O)[nH]c1=O,6,10,1,0,-1
COc1cc(OC)nc(Oc2cc(/C=N/O)ccc2OC)n1,-1,-3,0,-1,-1
Cc1ccc(C(=O)Oc2ccc(Cl)c3cccnc23)cc1[N+](=O)[O-],-7,53*,4,0,0
O=C(O)CCCCCCCCCCC1CCC(O)C1O (stereo unspecified),-2,2,0,0,1
CCCN1C(=O)/C(=C\c2nc3ccccc3c(=O)[nH]2)c2ccccc21,5,66*,0,0,10
CCNC(=O)C1CCCN(C(=O)c2ccc(OC)c(OC)c2)CC1 (stereo unspecified),.,-1,-4,0,.
